Source: ChEMBL document CHEMBL4316640, “Taichunins A-D, Norditerpenes from Aspergillus taichungensis (IBT 19404)” (J Nat Prod, 2019)
Calls of active or inactive are those of the source. No cut-off for these calls is given here.

Columns and labels:
[1] = test system: Proteasome; assay: Inhibition of proteasome (unknown origin); format: subcellular; conditions: Homo sapiens
[2] = test system: Macrophage; assay: Inhibition of cholesterol ester accumulation in macrophages (unknown origin); format: functional, cell-based
[3] = test system: HeLa; assay: Cytotoxicity in human HeLa cells at 50 uM incubated for 3 days by MTT assay; format: functional, cell-based
Outline: (§1)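 HeLa cells; daunorubicin run alongside as the positive control.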

[4] = target: Ubiquitin-conjugating enzyme E2 N/Ubiquitin-conjugating enzyme E2 variant 1 (Homo sapiens) (UniProt Q13404+P61088); assay: Inhibition of Ubc13/Uev1A interaction (unknown origin); format: protein assay
[5] = test system: Osteoclast; assay: Inhibition of RANKL-induced formation of multinuclear osteoclasts (unknown origin); format: functional, cell-based
[6] = target: Tumour suppressor p53/oncoprotein Mdm2 (Homo sapiens) (UniProt P04637+Q00987); assay: Inhibition of p53/Mdm2 interaction (unknown origin); format: protein assay
Chain of Tumour suppressor p53/oncoprotein Mdm2 (Homo sapiens) (P04637 whole entry, looked up): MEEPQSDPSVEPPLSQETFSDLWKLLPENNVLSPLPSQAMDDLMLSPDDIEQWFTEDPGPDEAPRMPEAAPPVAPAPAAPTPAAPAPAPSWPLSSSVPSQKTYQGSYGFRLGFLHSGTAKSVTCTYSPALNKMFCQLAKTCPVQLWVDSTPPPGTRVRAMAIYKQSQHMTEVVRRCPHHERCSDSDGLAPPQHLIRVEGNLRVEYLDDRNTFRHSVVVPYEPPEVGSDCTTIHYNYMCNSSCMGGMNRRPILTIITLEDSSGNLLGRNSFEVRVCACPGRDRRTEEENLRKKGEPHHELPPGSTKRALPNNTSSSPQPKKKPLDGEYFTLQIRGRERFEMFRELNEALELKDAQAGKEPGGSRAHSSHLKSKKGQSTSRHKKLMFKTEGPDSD
Chain of Tumour suppressor p53/oncoprotein Mdm2 (Homo sapiens) (Q00987 whole entry, looked up): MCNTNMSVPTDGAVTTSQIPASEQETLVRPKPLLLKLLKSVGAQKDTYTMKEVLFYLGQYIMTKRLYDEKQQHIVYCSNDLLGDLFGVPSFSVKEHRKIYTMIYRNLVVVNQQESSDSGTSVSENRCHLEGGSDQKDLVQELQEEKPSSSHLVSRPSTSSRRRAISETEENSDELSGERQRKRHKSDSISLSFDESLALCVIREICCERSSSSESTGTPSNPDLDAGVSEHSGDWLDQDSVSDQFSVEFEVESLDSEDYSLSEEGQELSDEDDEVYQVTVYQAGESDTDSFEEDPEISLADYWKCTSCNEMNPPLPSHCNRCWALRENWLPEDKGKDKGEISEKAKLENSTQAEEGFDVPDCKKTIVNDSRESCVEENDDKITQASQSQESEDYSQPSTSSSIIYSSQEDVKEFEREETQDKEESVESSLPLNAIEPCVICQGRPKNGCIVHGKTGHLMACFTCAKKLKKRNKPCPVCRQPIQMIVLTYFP

[7] = target: Ubiquitin carboxyl-terminal hydrolase 7 (Homo sapiens) (UniProt Q93009); assay: Inhibition of USP7 (unknown origin)
Chain of Ubiquitin carboxyl-terminal hydrolase 7 (Homo sapiens) (Q93009 whole entry, looked up): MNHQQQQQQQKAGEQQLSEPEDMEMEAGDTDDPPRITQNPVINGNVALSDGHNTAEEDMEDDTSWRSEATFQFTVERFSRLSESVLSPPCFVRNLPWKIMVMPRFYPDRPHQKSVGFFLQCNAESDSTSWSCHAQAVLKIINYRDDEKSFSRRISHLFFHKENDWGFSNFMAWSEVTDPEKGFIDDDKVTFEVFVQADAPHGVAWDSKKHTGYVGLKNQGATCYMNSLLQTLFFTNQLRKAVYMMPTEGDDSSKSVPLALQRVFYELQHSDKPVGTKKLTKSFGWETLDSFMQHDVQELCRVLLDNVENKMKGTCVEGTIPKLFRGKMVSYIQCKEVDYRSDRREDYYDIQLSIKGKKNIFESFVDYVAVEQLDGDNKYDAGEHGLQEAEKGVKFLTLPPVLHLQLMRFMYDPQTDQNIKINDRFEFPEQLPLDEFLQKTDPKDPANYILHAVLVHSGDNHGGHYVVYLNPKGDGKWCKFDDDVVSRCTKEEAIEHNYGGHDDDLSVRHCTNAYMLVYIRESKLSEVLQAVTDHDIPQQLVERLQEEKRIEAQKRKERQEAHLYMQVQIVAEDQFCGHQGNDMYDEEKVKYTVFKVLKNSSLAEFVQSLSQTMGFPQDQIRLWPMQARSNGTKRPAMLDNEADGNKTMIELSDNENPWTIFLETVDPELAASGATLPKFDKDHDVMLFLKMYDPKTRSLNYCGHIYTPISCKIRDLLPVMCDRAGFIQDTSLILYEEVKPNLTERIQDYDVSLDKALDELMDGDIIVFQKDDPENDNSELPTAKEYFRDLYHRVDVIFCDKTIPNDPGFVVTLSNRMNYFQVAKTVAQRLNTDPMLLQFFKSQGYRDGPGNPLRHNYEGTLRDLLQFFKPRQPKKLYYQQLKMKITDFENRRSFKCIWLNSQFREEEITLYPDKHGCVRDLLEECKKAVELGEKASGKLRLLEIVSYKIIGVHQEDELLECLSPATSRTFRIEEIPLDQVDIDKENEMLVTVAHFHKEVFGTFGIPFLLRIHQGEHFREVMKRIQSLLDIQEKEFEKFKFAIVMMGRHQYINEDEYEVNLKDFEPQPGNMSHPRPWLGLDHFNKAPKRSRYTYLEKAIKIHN

[8] = target: T1, Ubiquitin-like modifier-activating enzyme 1 (Homo sapiens) (UniProt P22314); assay: Inhibition of Ubiquitin/Ubiquitin-activating enzyme E1 (unknown origin)
T1 sequence (whole entry): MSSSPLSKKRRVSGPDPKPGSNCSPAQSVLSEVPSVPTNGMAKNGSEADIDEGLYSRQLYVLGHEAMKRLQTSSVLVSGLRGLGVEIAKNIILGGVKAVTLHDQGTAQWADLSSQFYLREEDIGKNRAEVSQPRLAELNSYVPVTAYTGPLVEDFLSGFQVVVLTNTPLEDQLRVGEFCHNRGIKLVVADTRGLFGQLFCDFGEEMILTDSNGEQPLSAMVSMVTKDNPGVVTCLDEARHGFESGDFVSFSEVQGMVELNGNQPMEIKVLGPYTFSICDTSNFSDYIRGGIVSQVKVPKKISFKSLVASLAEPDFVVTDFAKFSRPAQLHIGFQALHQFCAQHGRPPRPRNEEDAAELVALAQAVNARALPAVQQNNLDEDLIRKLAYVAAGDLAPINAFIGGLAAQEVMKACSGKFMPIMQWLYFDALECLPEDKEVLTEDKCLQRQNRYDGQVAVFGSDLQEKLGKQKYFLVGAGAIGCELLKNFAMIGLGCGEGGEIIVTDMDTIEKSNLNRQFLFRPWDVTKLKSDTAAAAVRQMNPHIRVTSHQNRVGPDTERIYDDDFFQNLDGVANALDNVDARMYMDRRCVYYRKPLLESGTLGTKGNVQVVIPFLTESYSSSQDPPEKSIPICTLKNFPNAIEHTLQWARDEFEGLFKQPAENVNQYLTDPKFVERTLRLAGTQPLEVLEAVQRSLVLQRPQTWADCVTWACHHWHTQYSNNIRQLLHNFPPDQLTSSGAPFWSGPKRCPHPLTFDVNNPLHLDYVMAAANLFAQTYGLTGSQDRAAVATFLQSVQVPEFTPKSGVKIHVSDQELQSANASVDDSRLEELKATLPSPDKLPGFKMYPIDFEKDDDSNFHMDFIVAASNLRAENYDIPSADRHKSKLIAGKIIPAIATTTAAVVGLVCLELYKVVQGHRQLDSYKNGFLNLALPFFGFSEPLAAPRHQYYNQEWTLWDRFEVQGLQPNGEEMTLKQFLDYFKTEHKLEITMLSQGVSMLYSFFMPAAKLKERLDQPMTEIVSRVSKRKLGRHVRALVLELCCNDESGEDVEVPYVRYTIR

[9] = test system: HeLa; assay: Cytotoxicity in human HeLa cells incubated for 3 days by MTT assay; format: functional, cell-based; conditions: 72 h; outline: as §1

Row | Structure (SMILES) | inhibition [1] | inhibition [4] | inhibition [6] | inhibition [7] | inhibition [8] | inhibition [2] | Activity [3] | inhibition [5] | IC50 [9] [µM]
1 | C=C[C@]1(C)CC2=C(O)C(=O)C3=C(CCCC3(C)C)C2=CC1=O | inactive | inactive | inactive | inactive | inactive | inactive | inactive | inactive | 
2 | C=C[C@@]1(C)CCC2=C(C(=O)O[C@]23CCCC(C)(C)[C@@H]3C(=O)O)[C@@H]1O | inactive | inactive | inactive | inactive | inactive | inactive | inactive | inactive | 
3 | C=C[C@@]1(C)CCC2=C(C(=O)O[C@]23CCCC(C)(C)[C@@H]3C(=O)O[C@@H]2O[C@H](CO)[C@@H](O)[C@H](O)[C@H]2O)[C@@H]1O | inactive | inactive | inactive | inactive | inactive | inactive | inactive | inactive | 

Second part, led by results:

Row | inhibition [1] | inhibition [4] | inhibition [6] | inhibition [7] | inhibition [8] | Structure (SMILES) | inhibition [2] | Activity [3] | inhibition [5] | IC50 [9] [µM]
4 | inactive | inactive | inactive | inactive | inactive | C=C[C@]1(C)C=C2[C@@H](O)[C@@]3(O)OC(=O)[C@@]4(CCCC(C)(C)[C@H]34)[C@@]2(O)CC1 | inactive | inactive | inactive | 
5 | inactive | inactive | inactive | inactive | inactive | C=C[C@]1(C)C=C2C(=O)O[C@@]34CCCC(C)(C)[C@@H]3C(=O)O[C@@]24CC1 | inactive |  | inactive | 4.5
